From ChEMBL document CHEMBL1158495, “Quinolone carboxylic acids as a novel monoketo acid class of human immunodeficiency virus type 1 integrase inhibitors” (J Med Chem, 2009)

Legend:
[1] = Cytotoxicity against human MT4 cells after 5 days by MTT assay; type: cell-based
How it was run: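 Uninfected MT-4 cells at 1 × 10^5 cells/mL in RPMI 1640 with 10% FBS, penicillin and streptomycin, exposed to compounds at 37 °C for 5 days. Viability by MTT (7.5 mg/mL solution); formazan taken up in acidic isopropanol containing 4% Triton-X, read at 595 nm.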

[2] = tested on: Human immunodeficiency virus 1; assay: Antiviral activity against HIV1 3B infected in human MT4 cells assessed as inhibition of viral replication after 5 days by MTT assay; type: functional, organism-based; settings: Human immunodeficiency virus 1, 3B, MT4, 120 h
How it was run: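 MT-4 human T lymphoid cells at 1 × 10^5 cells/mL in RPMI 1640 with 10% FBS, penicillin and streptomycin; infected with strain IIIb at multiplicity 0.01, compounds added, 37 °C for 5 days. Viability read by MTT (7.5 mg/mL solution), formazan dissolved in acidic isopropanol with 4% Triton-X, absorbance at 595 nm.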

[3] = molecular target: Human immunodeficiency virus type 1 integrase (Human immunodeficiency virus 1, UniProt Q7ZJM1); assay: Inhibition of HIV1 integrase strand transfer activity
Sequence of Human immunodeficiency virus type 1 integrase (Q7ZJM1 whole entry): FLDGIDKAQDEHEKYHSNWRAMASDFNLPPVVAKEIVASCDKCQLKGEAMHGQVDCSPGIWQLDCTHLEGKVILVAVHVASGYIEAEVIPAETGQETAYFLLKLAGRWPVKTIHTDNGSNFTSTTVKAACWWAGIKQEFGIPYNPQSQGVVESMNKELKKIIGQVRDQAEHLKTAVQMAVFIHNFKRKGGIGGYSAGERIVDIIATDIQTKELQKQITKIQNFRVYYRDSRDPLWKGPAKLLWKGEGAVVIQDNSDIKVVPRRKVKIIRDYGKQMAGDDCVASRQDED

[4] = Selectivity index, ratio of CC50 for human MT4 cells to EC50 for HIV1 3B; type: toxicity, cell-based
How it was run: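 For EC50, cells were infected with HIV-1 IIIb at multiplicity 0.01 before compound was added; for CC50, cells were uninfected. Viability was read by MTT reduction, with formazan dissolved in acidic isopropanol/4% Triton-X and absorbance at 595 nm.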

[5] = tested on: Human immunodeficiency virus 1; assay: Antiviral activity against HIV1 infected in human PBMN cells assessed as inhibition of viral replication in presence of 50% human serum; type: functional; settings: Human immunodeficiency virus 1, PBMN

| SMILES | IC50 [3] [nM] | EC90 [5] [nM] | CC50 at 120 h [1] [nM] | EC50 [2] [nM] | selectivity ratio [4] |
| --- | --- | --- | --- | --- | --- |
| O=C(O)Cn1cc(C(=O)O)c(=O)c2cc(Cc3cccc(Cl)c3Cl)ccc21 | 32 | – | > 30000 | 13600 | – |
| O=C(O)c1cn(CCO)c2cc(C(F)(F)F)c(Cc3cccc(Cl)c3Cl)cc2c1=O | 674 | – | 10000 | > 6000 | – |
| COc1cc2c(cc1Cc1cccc(Cl)c1F)c(=O)c(C(=O)O)cn2[C@@H](CO)C(C)C | – | – | 4200 | 109 | – |
| O=C(O)/C(O)=C/C(=O)c1cccc(Cc2ccccc2)c1 | – | – | > 30000 | 440 | – |
| O=C(O)c1cn(CCO)c2c(F)cc(Cc3cccc(Cl)c3Cl)cc2c1=O | 34 | – | > 30000 | 530 | – |
| O=C(O)c1cn(CCO)c2cc(Cl)c(Cc3cccc(Cl)c3Cl)cc2c1=O | 43 | – | > 6000 | 510 | – |
| O=C(O)c1cn(CCO)c2ccc(Cc3cccc(Cl)c3F)cc2c1=O | – | – | > 6000 | 80 | – |
| CC(C)[C@@H](CO)n1cc(C(=O)O)c(=O)c2cc(Cc3cccc(Cl)c3F)ccc21 | – | – | 14000 | 7.5 | – |
| O=C(O)c1cn(CCO)c2cc(F)c(Cc3cccc(Cl)c3Cl)cc2c1=O | 25 | – | 9800 | 130 | – |
| NC(=O)CCn1cc(C(=O)O)c(=O)c2cc(Cc3cccc(Cl)c3Cl)ccc21 | 116 | – | 15100 | 2040 | – |
| CC(C)(C)[C@@H](CO)n1cc(C(=O)O)c(=O)c2cc(Cc3cccc(Cl)c3F)ccc21 | 6 | – | 14400 | 1.3 | – |
| O=C(O)c1cn(CCO)c2ccc(Cc3cccc(F)c3Cl)cc2c1=O | 44 | – | > 6000 | 340 | – |
| Cc1cc2c(cc1Cc1cccc(Cl)c1Cl)c(=O)c(C(=O)O)cn2CCO | 41 | – | > 30000 | 180 | – |
| COc1cc2c(cc1Cc1cccc(Cl)c1Cl)c(=O)c(C(=O)O)cn2CCO | 12 | – | 4200 | 60 | – |
| O=C(O)c1cn(CCO)c2ccc(Cc3cccc(Cl)c3Cl)c(F)c2c1=O | 84 | – | 14300 | 1680 | – |
| COc1cc2c(cc1Cc1cccc(Cl)c1F)c(=O)c(C(=O)O)cn2[C@H](CO)C(C)(C)C | 5.8 | – | 3400 | 0.6 | > 4000 |
| O=C(O)c1cnc2ccc(Cc3ccccc3)cc2c1O | – | – | > 30000 | > 30000 | – |
| O=C(O)c1c[nH]c2ccc(Cc3cc(Cl)ccc3Cl)cc2c1=O | 250 | – | 13200 | > 6000 | – |
| COc1cc2c(cc1Cc1cccc(Cl)c1F)c(=O)c(C(=O)O)cn2[C@H](CO)C(C)C | – | 9.8 | 4000 | 0.9 | – |
| O=C(O)c1cn([C@H](CO)C2CCCCC2)c2ccc(Cc3cccc(Cl)c3F)cc2c1=O | 5.6 | – | 7700 | 7.3 | – |
| O=C(O)CCn1cc(C(=O)O)c(=O)c2cc(Cc3cccc(Cl)c3Cl)ccc21 | 38 | – | > 30000 | > 30000 | – |
| O=C(O)c1cn(CCCO)c2ccc(Cc3cccc(Cl)c3Cl)cc2c1=O | 77 | – | 15100 | 470 | – |
| COc1cc2c(cc1Cc1cccc(Cl)c1F)c(=O)c(C(=O)O)cn2CCO | – | – | 5300 | 20 | – |
| CCC[C@@H](CO)n1cc(C(=O)O)c(=O)c2cc(Cc3cccc(Cl)c3F)c(OC)cc21 | 5.8 | – | 3100 | 1.3 | – |
| COc1cc2c(cc1Cc1cccc(Cl)c1F)c(=O)c(C(=O)O)cn2[C@H](CO)C1CCCCC1 | 6.7 | – | 3000 | 2.8 | – |
| N#Cc1cc2c(cc1Cc1cccc(Cl)c1Cl)c(=O)c(C(=O)O)cn2CCO | 50 | – | 13900 | 2000 | – |

Now from value to molecule, other results behind:

| IC50 [3] [nM] | EC90 [5] [nM] | SMILES | CC50 at 120 h [1] [nM] | EC50 [2] [nM] | selectivity ratio [4] |
| --- | --- | --- | --- | --- | --- |
| 31 | – | CCn1cc(C(=O)O)c(=O)c2cc(Cc3cccc(Cl)c3Cl)ccc21 | 16200 | 290 | – |
| > 100000 | – | Cn1cc(C(=O)C(=O)O)c(=O)c2cc(Cc3ccccc3)ccc21 | > 30000 | > 30000 | – |
| 14.8 | – | C[C@@H](CO)n1cc(C(=O)O)c(=O)c2cc(Cc3cccc(Cl)c3F)ccc21 | 13700 | 27.7 | – |
| 800 | – | O=C(O)c1c[nH]c2ccc(Cc3cccc(Cl)c3)cc2c1=O | > 6000 | > 6000 | – |
| 38.3 | – | C[C@H](CO)n1cc(C(=O)O)c(=O)c2cc(Cc3cccc(Cl)c3F)ccc21 | 14400 | 116 | – |
| 410 | – | O=C(O)c1c[nH]c2ccc(Cc3ccccc3Cl)cc2c1=O | > 6000 | > 6000 | – |
| 9.8 | – | O=C(O)c1cn([C@H](CO)c2ccccc2)c2ccc(Cc3cccc(Cl)c3F)cc2c1=O | 8700 | 51.6 | – |
| 2300 | – | Cn1cc(C(=O)O)c(=O)c2cc(Cc3ccccc3)ccc21 | > 30000 | > 30000 | – |
| 370 | – | O=C(O)c1c[nH]c2ccc(Cc3c(Cl)cccc3Cl)cc2c1=O | 14900 | > 6000 | – |
| 26 | – | CC(C)n1cc(C(=O)O)c(=O)c2cc(Cc3cccc(Cl)c3Cl)ccc21 | > 6000 | 330 | – |
| 720 | – | O=C(O)c1c[nH]c2ccc(Cc3ccccc3C(F)(F)F)cc2c1=O | 14800 | > 6000 | – |
| 65 | – | CCCCn1cc(C(=O)O)c(=O)c2cc(Cc3cccc(Cl)c3Cl)ccc21 | 15000 | 2340 | – |
| > 100000 | – | O=C(O)c1c[nH]c2ccc(Cc3ccc(Cl)cc3)cc2c1=O | > 6000 | > 6000 | – |
| 1080 | – | Cc1ccccc1Cc1ccc2[nH]cc(C(=O)O)c(=O)c2c1 | 18500 | > 6000 | – |
| 8.2 | – | CCC[C@@H](CO)n1cc(C(=O)O)c(=O)c2cc(Cc3cccc(Cl)c3F)ccc21 | 12500 | 9.8 | – |
| > 100000 | – | NC(=O)c1c[nH]c2ccc(Cc3ccccc3)cc2c1=O | > 30000 | > 30000 | – |
| 1170 | – | COc1ccccc1Cc1ccc2[nH]cc(C(=O)O)c(=O)c2c1 | 16600 | > 6000 | – |
| > 100000 | – | CCOC(=O)c1cnc2ccc(Cc3ccccc3)cc2c1O | > 30000 | > 30000 | – |
| 21 | – | O=C(O)c1cn(CCO)c2ccc(Cc3cccc(Cl)c3Cl)cc2c1=O | > 6000 | 100 | – |
| 500 | – | O=C(O)c1c[nH]c2ccc(Cc3ccccc3F)cc2c1=O | > 30000 | 15900 | – |
| 35 | – | NC(=O)Cn1cc(C(=O)O)c(=O)c2cc(Cc3cccc(Cl)c3Cl)ccc21 | 22600 | 540 | – |
| 9 | – | CC[C@@H](CO)n1cc(C(=O)O)c(=O)c2cc(Cc3cccc(Cl)c3F)ccc21 | 13000 | 17.1 | – |
| 83 | – | Cn1cc(C(=O)O)c(=O)c2cc(Cc3cccc(Cl)c3Cl)ccc21 | 14400 | 450 | – |
| 55 | – | CCCn1cc(C(=O)O)c(=O)c2cc(Cc3cccc(Cl)c3Cl)ccc21 | 15600 | 640 | – |
| 70 | – | O=C(O)c1c[nH]c2ccc(Cc3cccc(Cl)c3Cl)cc2c1=O | 12600 | 3400 | – |
| 215 | – | NCCn1cc(C(=O)O)c(=O)c2cc(Cc3cccc(Cl)c3Cl)ccc21 | 5300 | 570 | – |
